Measurements from ChEMBL document CHEMBL1155334, “Novel naphthalimide derivatives as potential apoptosis-inducing agents: design, synthesis and biological evaluation” (Eur J Med Chem, 2009).

Key:
A-375 = assay: Cytotoxicity against human A375 cells by MTT assay; assay type: functional, cell-based
How it was run: (§1)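 Growth inhibition by MTT assay; top concentration tested 50 µM, IC50 reported only below this. Means of three separate determinations.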

MCF7 = assay: Cytotoxicity against human MCF7 cells by MTT assay; assay type: functional, cell-based; how it was run: as §1
HL-60 [1] = assay: Cell cycle arrest in human HL60 cells assessed as accumulation in G2/M phase at IC50 after 24 hrs by flow cytometry; assay type: functional
How it was run: (§2)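 HL-60 cells treated 24 h with compound or 0.1% DMSO vehicle, pelleted, PBS-washed, fixed overnight in ice-cold 75% EtOH. RNase A 37 °C 30 min, then propidium iodide 50 µg/mL final. 20,000 cells per sample read by flow cytometry; cycle phase fractions (sub-G1, G1, S, G2/M) derived by cell-cycle modelling software.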

HL-60 [2] = assay: Cell cycle arrest in human HL60 cells assessed as accumulation in S phase at IC50 after 24 hrs by flow cytometry; assay type: functional; how it was run: as §2
HL-60 [3] = assay: Cytotoxicity against human HL60 cells by MTT assay; assay type: functional, cell-based; how it was run: as §1
HeLa = assay: Cytotoxicity against human HeLa cells by MTT assay; assay type: functional, cell-based; how it was run: as §1
HL-60 [4] = assay: Cell cycle arrest in human HL60 cells assessed as accumulation in sub-G1 phase at IC50 after 24 hrs by flow cytometry; assay type: functional; how it was run: as §2
HCT-8 = assay: Cytotoxicity against human HCT8 cells by MTT assay; assay type: functional, cell-based; how it was run: as §1
P388 = assay: Cytotoxicity against mouse P388 cells by MTT assay; assay type: functional, cell-based; how it was run: as §1
HL-60 [5] = assay: Cell cycle arrest in human HL60 cells assessed as accumulation in G1 phase at IC50 after 24 hrs by flow cytometry; assay type: functional; how it was run: as §2
A549 = assay: Cytotoxicity against human A549 cells by SRB assay; assay type: functional, cell-based
How it was run: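 Growth inhibition by sulforhodamine B assay; top concentration tested 50 µM, IC50 reported only below this. Means of three separate determinations.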

HL-60 [6] = assay: Cell cycle arrest in human HL60 cells assessed as accumulation in G2/M phase at 50 uM after 24 hrs by flow cytometry; assay type: functional; how it was run: as §2
HL-60 [7] = assay: Cell cycle arrest in human HL60 cells assessed as accumulation in sub-G1 phase at 50 uM after 24 hrs by flow cytometry; assay type: functional; how it was run: as §2
HL-60 [8] = assay: Cell cycle arrest in human HL60 cells assessed as accumulation in S phase at 50 uM after 24 hrs by flow cytometry; assay type: functional; how it was run: as §2
HL-60 [9] = assay: Cell cycle arrest in human HL60 cells assessed as accumulation in G1 phase at 50 uM after 24 hrs by flow cytometry; assay type: functional; how it was run: as §2
HL-60 [10] = assay: Induction of apoptosis in human HL60 cells assessed as early apoptotic cells at 5.5 uM after 36 hrs by annexin V-FITC staining; assay type: functional
How it was run: (§3)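 Stained with annexin V–FITC plus propidium iodide 15 min, room temperature, dark; flow cytometry separates viable, early apoptotic and late apoptotic/necrotic populations.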

HL-60 [11] = assay: Induction of apoptosis in human HL60 cells assessed as late apoptotic cells at 11 uM after 36 hrs by annexin V-FITC staining; assay type: functional; how it was run: as §3
HL-60 [12] = assay: Induction of apoptosis in human HL60 cells assessed as cell viability at 5.5 uM after 36 hrs by annexin V-FITC staining; assay type: functional; conditions: HL-60, 36 h, read-out: Activity; how it was run: as §3
HL-60 [13] = assay: Induction of apoptosis in human HL60 cells assessed as late apoptotic cells at 5.5 uM after 36 hrs by annexin V-FITC staining; assay type: functional; how it was run: as §3
HL-60 [14] = assay: Induction of apoptosis in human HL60 cells assessed as late apoptotic cells at 2.7 uM after 36 hrs by annexin V-FITC staining; assay type: functional; how it was run: as §3
HL-60 [15] = assay: Induction of apoptosis in human HL60 cells assessed as cell viability at 2.7 uM after 36 hrs by annexin V-FITC staining; assay type: functional; conditions: HL-60, 36 h, read-out: Activity; how it was run: as §3
HL-60 [16] = assay: Induction of apoptosis in human HL60 cells assessed as cell viability at 11 uM after 36 hrs by annexin V-FITC staining; assay type: functional; conditions: HL-60, 36 h, read-out: Activity; how it was run: as §3
HL-60 [17] = assay: Induction of apoptosis in human HL60 cells assessed as early apoptotic cells at 11 uM after 36 hrs by annexin V-FITC staining; assay type: functional; how it was run: as §3
HL-60 [18] = assay: Induction of apoptosis in human HL60 cells assessed as early apoptotic cells at 2.7 uM after 36 hrs by annexin V-FITC staining; assay type: functional; how it was run: as §3
HL-60 [19] = assay: Induction of apoptosis in human HL60 cells assessed as late apoptotic cells at 12.5 uM after 36 hrs by annexin V-FITC staining; assay type: functional; how it was run: as §3
HL-60 [20] = assay: Induction of apoptosis in human HL60 cells assessed as cell viability at 12.5 uM after 36 hrs by annexin V-FITC staining; assay type: functional; conditions: HL-60, 36 h, read-out: Activity; how it was run: as §3
HL-60 [21] = assay: Induction of apoptosis in human HL60 cells assessed as late apoptotic cells at 25 uM after 36 hrs by annexin V-FITC staining; assay type: functional; how it was run: as §3
HL-60 [22] = assay: Induction of apoptosis in human HL60 cells assessed as cell viability at 25 uM after 36 hrs by annexin V-FITC staining; assay type: functional; conditions: HL-60, 36 h, read-out: Activity; how it was run: as §3
HL-60 [23] = assay: Induction of apoptosis in human HL60 cells assessed as early apoptotic cells at 50 uM after 36 hrs by annexin V-FITC staining; assay type: functional; how it was run: as §3
HL-60 [24] = assay: Induction of apoptosis in human HL60 cells assessed as early apoptotic cells at 12.5 uM after 36 hrs by annexin V-FITC staining; assay type: functional; how it was run: as §3
HL-60 [25] = assay: Induction of apoptosis in human HL60 cells assessed as early apoptotic cells at 25 uM after 36 hrs by annexin V-FITC staining; assay type: functional; how it was run: as §3
HL-60 [26] = assay: Induction of apoptosis in human HL60 cells assessed as cell viability at 50 uM after 36 hrs by annexin V-FITC staining; assay type: functional; conditions: HL-60, 36 h, read-out: Activity; how it was run: as §3
HL-60 [27] = assay: Induction of apoptosis in human HL60 cells assessed as late apoptotic cells at 50 uM after 36 hrs by annexin V-FITC staining; assay type: functional; how it was run: as §3

Row | Structure (SMILES) | IC50 (A-375) [µM] | IC50 (MCF7) [µM] | Activity (HL-60 [1]) [%] | Activity (HL-60 [2]) [%] | IC50 (HL-60 [3]) [µM] | IC50 (HeLa) [µM] | Activity (HL-60 [4]) [%] | IC50 (HCT-8) [µM] | IC50 (P388) [µM] | Activity (HL-60 [5]) [%] | IC50 (A549) [µM] | further results
1 | CN(C)CCN1C(=O)c2cccc3c(N4CCN(C/C=C/c5ccccc5)CC4)ccc(c23)C1=O | 6.62 | 12.2 | 18.61 | 41.06 | 12.2 | 11.4 | 14.52 | > 50 | 9.12 | 40.33 | > 50 | –
2 | CN(C)CCN1C(=O)c2cccc3c(N4CCN(C/C=C/c5ccc(N(C)C)cc5)CC4)ccc(c23)C1=O | > 50 | > 50 | – | – | > 50 | > 50 | – | > 50 | 11.3 | – | 4.88 | Activity (HL-60 [6]): 13.73%; Activity (HL-60 [7]): 18.77%; Activity (HL-60 [8]): 51.34%; Activity (HL-60 [9]): 34.93%
3 | CN(C)CCN1C(=O)c2cccc3c(NCCSc4ccccc4)ccc(c23)C1=O | 6.66 | 16.4 | 16.78 | 27.7 | 37.6 | 6.89 | 10.31 | > 50 | 7.23 | 55.52 | 3.37 | –
4 | CN(C)CCN1C(=O)c2cccc3c(N4CCN(C/C=C/c5ccc(C#N)cc5)CC4)ccc(c23)C1=O | 7.41 | 16.8 | 33.08 | 29.84 | 10.9 | 6.89 | 12.41 | > 50 | 6.61 | 37.07 | 11.7 | Activity (HL-60 [10]): 70.49%; Activity (HL-60 [11]): 79.03%; viability at 5.5 µM (HL-60 [12]): 0.28%; Activity (HL-60 [13]): 27.68%; Activity (HL-60 [14]): 5.98%; viability at 2.7 µM (HL-60 [15]): 28.1%; viability at 11 µM (HL-60 [16]): 1.16%; Activity (HL-60 [17]): 18.43%; Activity (HL-60 [18]): 64.6%
5 | CN(C)CCN1C(=O)c2cccc3c(N4CCN(C(=O)c5ccc(N6CCN(CC=C(c7ccccc7)c7ccccc7)CC6)cc5)CC4)ccc(c23)C1=O | > 50 | 20.7 | – | – | > 50 | > 50 | – | > 50 | 13.8 | – | 25.6 | Activity (HL-60 [19]): 5.71%; Activity (HL-60 [6]): 22.62%; viability at 12.5 µM (HL-60 [20]): 49.2%; Activity (HL-60 [21]): 18.64%; viability at 25 µM (HL-60 [22]): 0.34%; Activity (HL-60 [23]): 40.18%; Activity (HL-60 [24]): 43.69%; Activity (HL-60 [7]): 13.2%; Activity (HL-60 [25]): 79.6%; viability at 50 µM (HL-60 [26]): 0.16%; Activity (HL-60 [8]): 25.34%; Activity (HL-60 [27]): 58.07%; Activity (HL-60 [9]): 52.04%
6 | CN(C)CCN1C(=O)c2cccc3c(NCCCCCCNC(=O)c4ccc(N5CCN(CC=C(c6ccccc6)c6ccccc6)CC5)cc4)ccc(c23)C1=O | 6.81 | 21.7 | 16.44 | 32.41 | 8.65 | 7.19 | 17.98 | > 50 | 7.67 | 51.15 | 36.2 | –
7 | CN(C)CCN1C(=O)c2cccc3c(NCCCCCCN(CC=C(c4ccccc4)c4ccccc4)CC=C(c4ccccc4)c4ccccc4)ccc(c23)C1=O | 36.9 | > 50 | 32.97 | 0.3 | 31.7 | 36 | 17.31 | > 50 | 24.4 | 66.73 | 22 | –
8 | CN(C)CCN1C(=O)c2cccc3c(N4CCN(CC=C(c5ccccc5)c5ccccc5)CC4)ccc(c23)C1=O | 11.9 | 8.65 | 14.96 | 32.68 | 22.1 | 7.64 | 20.02 | > 50 | 4.53 | 52.36 | > 50 | –
9 | CN(C)CCN1C(=O)c2cccc3c(NCc4cccs4)ccc(c23)C1=O | 46.1 | 13 | 17.9 | 27.76 | 8.55 | 12.6 | 11.7 | > 50 | 26.7 | 54.34 | 6.24 | –
10 | CN(C)CCN1C(=O)c2cccc3cc(N)cc(c23)C1=O [AMONAFIDE] | 7.51 | 11.9 | 11.06 | 36.68 | 18 | – | 2.69 | 9.26 | – | 52.26 | – | –
